Assay results: ChEMBL document CHEMBL3259788, “Influence of the alkylsulfonylamino substituent located at the 6-position of 2,2-dimethylchromans structurally related to cromakalim: from potassium channel openers to calcium entry blockers?” (Eur J Med Chem, 2014)
pEC50: −log10 of the molar value. The source made the active and inactive calls. No cut-off for these calls is given here.

Legend:
[1] = Inhibition of glucose-induced insulin secretion in rat pancreatic islets assessed as residual insulin release level at 10 uM preincubated for 30 mins measured after 90 mins radioimmunology analysis; format: functional
Procedure, shortened: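 Batches of 10 rat islets preincubated 30 min at 37 °C in bicarbonate salt medium with 2.8 mM glucose and 0.5% albumin, gassed O2/CO2 (95/5). Then incubated 90 min at 37 °C with 16.7 mM glucose plus drug. Insulin measured by radioimmunoassay against a rat insulin standard and expressed as % of drug-free 16.7 mM glucose control. Mean ± SEM (n).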

Thoracic aorta [2] = experiment: Myorelaxant activity in endothelium-free rat thoracic aorta assessed as inhibition of 30 mM of KCl-induced contraction; format: functional, tissue-based
Procedure, shortened: (§1)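 Transverse thoracic aorta rings (3–4 mm), cleaned of fat and connective tissue and equilibrated 60 min, recorded isometrically by force transducer. Contraction induced with 30 or 80 mM KCl. After tension stabilized, drug added cumulatively up to maximal relaxation or 300 µM. Glibenclamide at 1 or 10 µM present throughout where stated. EC50 is the concentration giving 50% inhibition of the KCl plateau, from concentration-response curves. Mean ± SEM (n).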

Thoracic aorta [3] = experiment: Myorelaxant activity in endothelium-free rat thoracic aorta assessed as inhibition of 30 mM of KCl-induced contraction in presence of 1 uM of KATP channel blocker glibenclamide; format: functional, tissue-based; procedure, shortened: as §1
Thoracic aorta [4] = experiment: Myorelaxant activity in endothelium-free rat thoracic aorta assessed as inhibition of 30 mM of KCl-induced contraction in presence of 10 uM of KATP channel blocker glibenclamide; format: functional, tissue-based; procedure, shortened: as §1
Thoracic aorta [5] = experiment: Myorelaxant activity in endothelium-free rat thoracic aorta assessed as inhibition of 80 mM of KCl-induced contraction; format: functional, tissue-based; procedure, shortened: as §1
Thoracic aorta [6] = experiment: Ratio of EC50 for myorelaxant activity in endothelium-free rat thoracic aorta presence of 1 uM of KATP channel blocker glibenclamide to EC50 for myorelaxant activity in endothelium-free rat thoracic aorta absence of KATP channel blocker glibenclamide; format: functional; procedure, shortened: as §1
Thoracic aorta [7] = experiment: Ratio of EC50 for myorelaxant activity in endothelium-free rat thoracic aorta presence of 10 uM of KATP channel blocker glibenclamide to EC50 for myorelaxant activity in endothelium-free rat thoracic aorta absence of KATP channel blocker glibenclamide; format: functional; procedure, shortened: as §1
Thoracic aorta [8] = experiment: Effect on 86Rb fractional flow rate in endothelium-free rat thoracic aorta at 25 to 100 uM; format: functional, tissue-based
Procedure, shortened: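 Prelabelled 86Rb (42K substitute) efflux: pairs of 2 mm aortic rings preincubated 30 min at 37 °C in bicarbonate salt solution gassed O2/CO2 (95/5), loaded 60 min with 86Rb, washed, then perifused at 1.0 mL/min with 30 mM K+ medium throughout. Effluent collected per min from 31st to 90th min. Fractional outflow rate (% of instantaneous ring content per min) from scintillation counts.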

Thoracic aorta [9] = experiment: Inhibition of 80 mM of KCl-induced Ca2+ outflow in endothelium-free rat thoracic aorta assessed 45Ca outflow per min at 30 uM (reference value: 6.06 +/- 0.36%); format: functional; parameters: scale not given: the % may be the effect or the level left

| pEC50 (Thoracic aorta [2]) | Compound | Activity [1] [%] | further results |
| --- | --- | --- | --- |
| 4.76 | CCS(=O)(=O)Nc1ccc2c(c1)C(NC(=O)Nc1cccc(Cl)c1)CC(C)(C)O2 (centres undefined) | 72.1 |  |
| 5.01 | CCS(=O)(=O)Nc1ccc2c(c1)C(NC(=S)Nc1cccc(Cl)c1)CC(C)(C)O2 (centres undefined) | 54.3 |  |
| 4.58 | CC1=Nc2ccc(Cl)cc2S(=O)(=O)N1 [DIAZOXIDE] | 80.8 | inhibition (Thoracic aorta [3]): Dose-dependent effect; inhibition (Thoracic aorta [4]): Dose-dependent effect; pEC50 (Thoracic aorta [5]): < 3.52; Ratio EC50 (Thoracic aorta [6]): 4.4; Ratio EC50 (Thoracic aorta [7]): 8 |
| 5.02 | CCS(=O)(=O)Nc1ccc2c(c1)C(NC(=O)Nc1cccc(C#N)c1)CC(C)(C)O2 (centres undefined) | 75.6 |  |
| 4.93 | CCS(=O)(=O)Nc1ccc2c(c1)C(NC(=O)Nc1ccc(C#N)cc1)CC(C)(C)O2 (centres undefined) | 73.6 |  |
| < 5.00 | CCS(=O)(=O)Nc1ccc2c(c1)C(NC(=O)Nc1ccc(Cl)cc1)CC(C)(C)O2 (centres undefined) | 78.1 |  |
| 4.94 | CC1(C)CC(NC(=S)Nc2ccc(Cl)cc2)c2cc(NS(C)(=O)=O)ccc2O1 (centres undefined) | 63.9 |  |
| 4.70 | CC1(C)CC(NC(=O)Nc2ccc(C#N)cc2)c2cc(NS(C)(=O)=O)ccc2O1 (centres undefined) | 81.6 |  |
| < 4.52 | CC1(C)CC(NC(=O)Nc2ccc(Cl)cc2)c2cc(NS(C)(=O)=O)ccc2O1 (centres undefined) | 88.5 |  |
| 5.01 | CC1(C)CC(NC(=S)Nc2cccc(C#N)c2)c2cc(NS(C)(=O)=O)ccc2O1 (centres undefined) | 91.7 |  |
| 4.82 | CC1(C)CC(NC(=O)Nc2cccc(Cl)c2)c2cc(NS(C)(=O)=O)ccc2O1 (centres undefined) | 94.5 |  |
| 5.01 | CC1(C)CC(NC(=S)Nc2cccc(Cl)c2)c2cc(NS(C)(=O)=O)ccc2O1 (centres undefined) | 69.2 | inhibition (Thoracic aorta [2]): Dose-dependent effect; pEC50 (Thoracic aorta [3]): 4.78; pEC50 (Thoracic aorta [4]): 4.80; pEC50 (Thoracic aorta [5]): 4.77; Activity (Thoracic aorta [8]): inactive; Activity (Thoracic aorta [9]): 3.68% |
| 4.92 | CCS(=O)(=O)Nc1ccc2c(c1)C(NC(=S)Nc1cccc(C#N)c1)CC(C)(C)O2 (centres undefined) | 64.7 |  |
| 4.94 | CC1(C)CC(NC(=S)Nc2ccc(C#N)cc2)c2cc(NS(C)(=O)=O)ccc2O1 (centres undefined) | 81.7 |  |
| 5.03 | CC1(C)CC(NC(=O)Nc2cccc(C#N)c2)c2cc(NS(C)(=O)=O)ccc2O1 (centres undefined) | 84.4 |  |
| 7.51 | COc1ccc(CCN(C)CCCC(C#N)(c2ccc(OC)c(OC)c2)C(C)C)cc1OC (centres undefined) [VERAPAMIL] |  | inhibition (Thoracic aorta [2]): Dose-dependent effect; pEC50 (Thoracic aorta [3]): 7.42; pEC50 (Thoracic aorta [4]): 7.46; pEC50 (Thoracic aorta [5]): 7.28 |
| 5.29 | CCS(=O)(=O)Nc1ccc2c(c1)C(NC(=S)Nc1ccc(Cl)cc1)CC(C)(C)O2 (centres undefined) | 49.1 |  |
| 6.89 | CC1(C)Oc2ccc(C#N)cc2C(N2CCCC2=O)C1O (racemic) [CROMAKALIM] | 94.4 | pEC50 (Thoracic aorta [3]): 5.60; inhibition (Thoracic aorta [3]): Dose-dependent effect; pEC50 (Thoracic aorta [4]): 4.54; inhibition (Thoracic aorta [4]): Dose-dependent effect; pEC50 (Thoracic aorta [5]): 3.86; Ratio EC50 (Thoracic aorta [6]): 10; Ratio EC50 (Thoracic aorta [7]): 130 |
| 4.92 | CCS(=O)(=O)Nc1ccc2c(c1)C(NC(=S)Nc1ccc(C#N)cc1)CC(C)(C)O2 (centres undefined) | 57.9 |  |
